# Laboratory results: paper PMC7476277 (Thorax, 2020)
# Entries after “also recorded” stand apart in the source; their conditions may differ.
# Assays:
# [1] = test system: normal human lung fibroblasts (NHLFs); assay: bFGF-induced fibroblast proliferation; assay type: cell-based; settings: 100pM bFGF, 48 hours
# Method in brief: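 Normal human lung fibroblasts stimulated 48 h with recombinant human bFGF (100pM) plus test compound or DMSO vehicle. Proliferation measured by 3H-thymidine incorporation (counts per minute). Mean (SE) of three separate experiments.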
# [2] = test system: cord blood-derived mast cells (CBMCs); assay: recombinant SCF-mediated CBMC survival; assay type: cell-based, human; settings: 4 nM rhSCF, 7 days
# Method in brief: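 Cord blood–derived MCs, differentiated from CD133+ precursors, cultured 7 days with 4 nM rhSCF plus test compound or DMSO vehicle. Then stained with viability dye and anti-ckit APC; viable ckit-positive MCs in a fixed volume counted by flow cytometry and compared with control. Mean (SE) of three separate experiments.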
# [3] = test system: CBMCs co-cultured with NHLFs; assay: CBMC:NHLF co-culture, fibroblast-mediated MC survival and fibroblast numbers; assay type: cell-based, human; settings: 10 nM, day 14
# Method in brief: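 CBMCs and normal human lung fibroblasts were cultured alone or co-cultured at 1:1 for up to 21 days. Media lacked SCF and IL-6 and held test compound, DMSO vehicle, anti-SCF (67 nM) or goat IgG isotype (67 nM). At each time point, viability dye plus anti-ckit APC staining; viable ckit+ (MC) and ckit− (fibroblast) cells counted in a fixed volume by flow cytometry. Day-14 % inhibition vs isotype/vehicle; 3 experiments, 2 MC donors.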
# [4] = target: ckit (Homo sapiens, UniProt P10721); assay: rhSCF-mediated ckit phosphorylation in CBMCs; assay type: cell-based; settings: 4 nM rhSCF, 10 min stimulation
# Chain of ckit (P10721 26-976): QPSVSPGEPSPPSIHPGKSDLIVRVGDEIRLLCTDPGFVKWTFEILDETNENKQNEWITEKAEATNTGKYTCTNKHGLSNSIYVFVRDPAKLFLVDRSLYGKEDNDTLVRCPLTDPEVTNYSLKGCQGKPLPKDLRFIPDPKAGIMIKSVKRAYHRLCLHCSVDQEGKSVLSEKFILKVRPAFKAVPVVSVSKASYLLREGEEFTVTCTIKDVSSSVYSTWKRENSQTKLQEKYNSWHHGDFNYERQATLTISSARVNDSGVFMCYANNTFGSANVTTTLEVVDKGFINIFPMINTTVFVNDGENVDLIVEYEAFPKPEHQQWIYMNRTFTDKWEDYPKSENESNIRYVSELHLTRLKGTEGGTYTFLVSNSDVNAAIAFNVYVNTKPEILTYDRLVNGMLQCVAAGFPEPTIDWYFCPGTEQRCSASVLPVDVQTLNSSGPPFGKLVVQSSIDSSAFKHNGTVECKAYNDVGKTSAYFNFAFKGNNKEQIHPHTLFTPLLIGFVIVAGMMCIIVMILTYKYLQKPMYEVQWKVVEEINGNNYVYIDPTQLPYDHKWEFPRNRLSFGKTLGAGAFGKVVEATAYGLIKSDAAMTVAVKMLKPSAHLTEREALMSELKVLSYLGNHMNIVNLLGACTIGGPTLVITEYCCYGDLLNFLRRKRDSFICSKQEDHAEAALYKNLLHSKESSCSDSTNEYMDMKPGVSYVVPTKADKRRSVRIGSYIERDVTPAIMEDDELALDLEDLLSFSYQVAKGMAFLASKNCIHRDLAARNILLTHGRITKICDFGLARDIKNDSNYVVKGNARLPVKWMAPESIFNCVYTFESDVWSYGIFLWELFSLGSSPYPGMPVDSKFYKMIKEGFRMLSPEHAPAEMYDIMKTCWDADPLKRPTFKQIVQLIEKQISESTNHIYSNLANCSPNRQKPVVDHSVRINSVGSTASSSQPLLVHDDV
# [5] = test system: CCL2 release from CBMCs; assay: rhSCF-induced CCL2 release from MCs; assay type: cell-based; settings: Homo sapiens, 72 h, read-out: IC50, inhibition of CCL2 release
# Method in brief: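 CBMCs stimulated 3 days with 4 nM rhSCF together with test compound, DMSO vehicle, anti-SCF pAb (positive control) or goat IgG isotype. CCL2 in culture supernatants quantified by MesoScale Discovery electrochemiluminescence. Mean (SE) of 3 separate experiments.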
# [6] = test system: rat bleomycin model; assay: rat bleomycin model of lung fibrosis; assay type: in vivo; settings: 60 mg/kg daily oral
# Method in brief: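 Male CD rats, 6–8 weeks old, given intratracheal bleomycin sulphate 0.9 U/kg or saline 1 mL/kg under isoflurane on day 0. Test compound 60 mg/kg, or water vehicle, by daily oral gavage on days 0–13. Day 14: Giemsa-stained lung sections counted for MCs per lung area. H&E and Masson's trichrome images analysed for parenchymal tissue density (HDFm). Collagen proportion by trichrome image analysis, 5 sections/animal. n=5–9/group; Kruskal-Wallis.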
# [7] = read-out: maximum plasma concentration achieved at steady state (cmax); 150 mg twice daily dosing; cited from earlier work
Structure (SMILES),effect on bFGF-mediated fibroblast proliferation (in words) [1],effect on rhSCF-mediated MC survival (in words) [2],effect on fibroblast-mediated MC survival (in words) [3],extent of inhibition of ckit phosphorylation (in words) [4],IC50 [5] [nM],"effect on bleomycin-induced increase in lung MCs (number per area lung) ([6]; day 0-13, read-out day 14, 60 mg/kg)",effect on collagen (col1a1) mRNA expression in lung ([6]; day 14),effect on fibronectin (fn1) mRNA expression in lung ([6]; day 14),"effect on collagen content by Masson's trichrome (MTC) ([6]; day 14, 60 mg/kg)","effect on histamine levels in lung homogenates ([6]; day 14, 60 mg/kg)","effect on lung hydroxyproline levels ([6]; day 14, 60 mg/kg)","effect on high tissue density frequency (HDFm) in lung parenchyma ([6]; day 14, vs bleomycin vehicle control, 60 mg/kg)",Cmax [7] [nM]
Cc1ccc(=O)n(-c2ccccc2)c1 [pirfenidone],no impact,no impact,–,–,–,–,–,–,–,–,–,–,–
COC(=O)c1ccc2c(c1)NC(=O)/C2=C(\Nc1ccc(N(C)C(=O)CN2CCN(C)CC2)cc1)c1ccccc1 [nintedanib],–,–,inhibited survival,fully inhibited,12.2,ablated; also recorded: inhibited,no significant effect,no significant effect,trend towards decreased collagen; also recorded: not statistically significant,"reduction in the levels of histamine in lung homogenates, although this did not reach statistical significance",no significant effect,significantly decreased; also recorded: inhibited,70
